Legend:
[1] = Inhibition of lipopolysaccharide-induced mouse B cell proliferation assessed as [3H]TdR incorporation at 100 uM
[2] = Inhibition of concanavalin A-induced mouse T cell proliferation assessed as [3H]TdR incorporation at 0.1 uM; format: functional
In short: (§1)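 Mouse spleen cells (4 × 10^6/well) were stimulated with ConA at 5 µg/mL alongside compound at 1 × 10^-7 to 1 × 10^-4 M, then cultured for 48 h at 37 °C in 5% CO2. [3H]TdR (0.25 µCi/well) was added for the final 6 h, and uptake was read by liquid scintillation counting. Counts are means ± SD from three independent experiments, compared with controls by Student t-test.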

[3] = Inhibition of lipopolysaccharide-induced mouse B cell proliferation assessed as [3H]TdR incorporation at 1 uM
[4] = Inhibition of concanavalin A-induced mouse T cell proliferation assessed as [3H]TdR incorporation at 100 uM; format: functional
In short: as §1

[5] = Inhibition of concanavalin A-induced mouse T cell proliferation assessed as [3H]TdR incorporation at 1 uM; format: functional
In short: as §1

[6] = Inhibition of lipopolysaccharide-induced mouse B cell proliferation assessed as [3H]TdR incorporation at 10 uM
[7] = Inhibition of lipopolysaccharide-induced mouse B cell proliferation assessed as [3H]TdR incorporation at 0.1 uM
[8] = Inhibition of concanavalin A-induced mouse T cell proliferation assessed as [3H]TdR incorporation at 10 uM; format: functional
In short: as §1

SMILES	Activity [1] [cpm]	Activity [2] [cpm]	Activity [3] [cpm]	Activity [4] [cpm]	Activity [5] [cpm]	Activity [6] [cpm]	Activity [7] [cpm]	Activity [8] [cpm]
C=C(C)C(=O)O[C@H]1CC(=C)[C@@H]2C[C@@H](O)C(=C)[C@@H]2[C@H]2OC(=O)[C@@H](C)[C@@H]21	80	33800	31100	40	36100	20600	34800	30600
C=C1C[C@H](O)C[C@]2(C)CC[C@@](O)(C(=C)CO)C[C@@H]12	17200	39800	33600	12100	31500	30.8	36100	28300
C=C(CO)C(=O)O[C@H]1CC(=C)[C@@H]2C[C@@H](O)C(=C)[C@@H]2[C@H]2OC(=O)[C@@H](C)[C@@H]21	30	46300	29800	30	43800	34900	24300	13400
